The target in test [1] is Neuronal acetylcholine receptor. Type of test: tissue-based, Brain.
In test [2] the target is T1, Neuronal acetylcholine receptor (Rattus norvegicus) (UniProt P04757+P09483+P12389+P12390+P12392+P43144+Q9JLB5+P12391+P43143+P20420+Q05941).
Test [3] addresses T1, Neuronal acetylcholine receptor (Rattus norvegicus). The experiment in a line: Compounds was evaluate for their ability to enhance (+/-)-[3H]nicotine binding at a dose range 10 E -10 - 10 E -7 M was reported. Type of test: protein-complex assay. In short, it runs like this:
(§1)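 Bound ligand collected on poly-L-lysine-soaked glass-fibre filters, washed with cold Hepes and counted by liquid scintillation. Nonspecific binding defined with 10^-2 M (-)-nicotine. Triplicates, usually four homogenates. Enhancement tested by two-way ANOVA with linear/quadratic dose components, or pooled t-test.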

Test [4] deals with Neuronal acetylcholine receptor. In words: Compound was evaluated for ability to enhance the binding of (+/-)-[3H]nicotine to the rat brain P2 fraction at binding site 1. The format is tissue-based. In short, it runs like this: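 Whole-brain P2 fraction from female Sprague-Dawley rats (200–300 g), prepared at 4 °C, ~2 mg protein per tube. Triplicates, usually four homogenates. Enhancement assessed by two-way ANOVA or pooled t-test.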

The target of test [5] is T1, Neuronal acetylcholine receptor (Rattus norvegicus). The experiment in a line: Compounds was evaluate for their ability to enhance (+/-)-[3H]nicotine binding at a dose range 10 E -10 - 10 E -6 M was reported. Type of test: protein-complex assay. In outline: (§2)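 Whole-brain P2 fraction from female Sprague-Dawley rats (200–300 g), prepared at 4 °C, ~2 mg protein per tube. […] Nonspecific binding defined with 10^-2 M (-)-nicotine. Triplicates, usually four homogenates. Enhancement assessed by two-way ANOVA or pooled t-test.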

Test [6] shares this target. In words: Compounds was evaluate for their ability to enhance (+/-)-[3H]nicotine binding at a dose range 10 E -8 - 10 E -4 M was reported. The format is protein-complex assay. In outline: as §2
Test [7] concerns the target Neuronal acetylcholine receptor. The experiment in a line: Compounds was evaluated in vitro for ability to enhance and inhibit the binding of (+/-)-[3H]nicotine to the rat brain P2 fraction at binding site 1; 10e-10-10e-3. In outline: as §2
The target is the same in test [8]. Type of test: tissue-based, Brain. This is another data set of the same source.
Test [9] deals with T1, Neuronal acetylcholine receptor (Rattus norvegicus). In words: Compounds was evaluated for their ability to enhance (+/-)-[3H]nicotine binding at a dose range 10 E -9 - 10 E -6 M was reported. The format is protein-complex assay. In short, it runs like this:
as §1

The target is the same in test [10]. This is another data set of the same source.
The target is the same in test [11]. In words: Compounds was evaluate for their ability to enhance (+/-)-[3H]nicotine binding at a dose range 2.5*10e-9-2.5*10e-5 M was reported. Type of test: protein-complex assay. In outline:
as §2

Test [12] has the same target. In words: Compounds was evaluate for their ability to enhance (+/-)-[3H]nicotine binding at a dose range 10 E -12- 10 E -5 M was reported. The format is protein-complex assay. In short, it runs like this:
as §2

Test [13] addresses Neuronal acetylcholine receptor.
The target of test [14] is T1, Neuronal acetylcholine receptor (Rattus norvegicus). This is another data set of the same source.
Test [15] has the same target. The source holds these as a separate data set.
For test [16] the target is unchanged. The source holds these as a separate data set.
For test [17] the target is unchanged. In words: Compounds was evaluate for their ability to enhance (+/-)-[3H]nicotine binding at a dose range 10 E -10 - 10 E -5 M was reported. The format is protein-complex assay. In short, it runs like this:
as §2

pKd: −log10 of the molar value.

One may read the pKd as −log10 of the Kd, conventionally taken in molar units. Take `CCC1CCCCN1` (stereo not given): the pKd in test [1] is 2.10.
In turn, `OC1CCCNC1` (stereo not given) gave a pKd in test [1] of 3.09. Besides, the Mean enhancement of binding in test [2] amounted to 8.6.
Take `Nc1ccccn1` [2-AMINOPYRIDINE]: the pKd in test [1] was 3.70. For the same compound, the Mean enhancement of binding in test [3] amounted to 12.4.
Take `Oc1ccccn1`: the pKd in test [1] is 3.06. Further, in test [2], the Mean enhancement of binding is 10.
Take `CN1C(=O)CCC1c1cccnc1` (stereo not given): the pKd in test [1] was 2.33; in [4], 6.21.
`Nc1cccnc1` had a pKd in test [1] of 3.42. Further, in [5], the Mean enhancement of binding is 2.4.
In test [1], `OC1CCNCC1` showed a pKd of 2.52. Further, the Mean enhancement of binding in test [2] was determined as 4.
`CN1CCCC1` [N-METHYL PYRROLIDINE (NMP)]: the pKd in test [1] was 4.28. Moreover, the Mean enhancement of binding in [5] was 4.1.
Take `ON1CCCCC1`: the pKd in test [1] was 2.22. For the same compound, the Mean enhancement of binding in [6] was 8.5.
The compound `CCc1ccncc1` had a pKd in test [1] of 4.06.
`CCc1cccnc1` showed a pKd in test [1] of 5.02. The Mean enhancement of binding in test [5] came to 5.4.
Regarding `CC1CCCCN1` (stereo not given), the pKd in test [1] is 2.49; in [7], over 10.00.
Consider `C1CCNCC1` [PIPERIDINE], for which the pKd in [1] is 6.92; in test [8], 4.16. For the same compound, the Mean enhancement of binding in test [9] came to 10.3.
With `C[N+](C)(C)CCOC(N)=O`, the Mean enhancement of binding in test [10] came to 15.
Consider `C1CCNC1` [PYRROLIDINE], for which the Mean enhancement of binding in test [5] turned out to be 4.5.
As for `Cc1cccc(C)n1`, the negative logarithm of the Kd (pKd) in [1] was 2.00. The Mean enhancement of binding in test [2] amounted to 3.1.
For `CNC1(C)C2CCC(C2)C1(C)C` (stereo not given), the Mean enhancement of binding in [11] worked out at 16.4.
On to `CN1[C@@H]2CC[C@H]1C[C@@H](OC(=O)C(CO)c1ccccc1)C2` (stereo not given in full), for which the Mean enhancement of binding in [12] amounted to 14.9.
In the case of `Cc1ccccn1`, the pKd in test [1] is 7.30; in [13] it was 1.19. The Mean enhancement of binding in test [14] is 20.7.
In test [1], `CC1CCNCC1` showed a pKd of 2.41. Further, the Mean enhancement of binding in [2] was determined as 6.1.
As for `CN1CCC(O)CC1`, in [1], the pKd is 2.47. For the same compound, the Mean enhancement of binding in test [2] turned out to be 13.
As to `CCN1CCCCC1`, in test [1], the pKd is 5.48. Further, the Mean enhancement of binding in [5] was determined as 23.
`CCCC1CCCCN1` (stereo not given) showed a pKd in test [1] of 4.01.
In test [1], `CCc1ccccn1` showed a pKd of 4.00. Further, the Mean enhancement of binding in [5] was determined as 10.9.
In the case of `CN1CCC[C@H]1c1cccnc1`, in [15], the Mean enhancement of binding worked out at 4.7.
With `CN1[C@@H](CC(=O)c2ccccc2)CCC[C@H]1C[C@H](O)c1ccccc1`, the Mean enhancement of binding in test [16] came to 18.2.
As to `CC1CCCNC1` (stereo not given), the pKd in [1] is 3.05. The Mean enhancement of binding in [2] worked out at 5.2.
`CCCc1ccccn1` had a negative-log Kd (pKd) in [1] of 5.77. Besides, in test [17], the Mean enhancement of binding stood at 15.2.
In test [1], `Cc1ccncc1` had a pKd of 2.66. For the same compound, the Mean enhancement of binding in test [2] was determined as 6.6.
Compound `CN1CCCCC1` had a pKd in test [1] of 2.92. Further, in [17], the Mean enhancement of binding was found to be 10.
Compound `c1ccncc1` [PYRIDINE] gave a pKd in test [1] of 2.48.
With `Cc1cccnc1` [3-METHYLPYRIDINE], in test [4], the pKd is 2.74.

(Values after ChEMBL document CHEMBL1123034 (J Med Chem, 1985).)
